Measurements from ChEMBL document CHEMBL1687895, “Synthesis and anti-mycobacterial activity of novel amino alcohol derivatives” (Eur J Med Chem, 2011).
Converted amounts (≈) assume the structure as drawn.

What was measured:
[1] = test system: Mycobacterium tuberculosis; test: Antibacterial activity against Mycobacterium tuberculosis H37Rv ATCC 27294 after 24 hrs by alamar blue assay; format: functional; settings: H37Rv ATCC 27294, 24 h
In short: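 Microplate Alamar Blue assay on M. tuberculosis ATCC 27294 in Middlebrook 7H9 broth, with compounds serially diluted on the plate (final 0.01–20.0). Water in the outer wells limited evaporation. Sealed plates were incubated at 37 C for five days, then a fresh 1:1 Alamar Blue/10% Tween 80 mix was added for 24 h. MIC is the lowest concentration preventing the blue-to-pink change.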

[2] = Partition coefficient, log P of the compound; format: physicochemical; settings: octanol/water
In short: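 Computed in silico from structure with an online molecular-property calculation server's logP method, not measured by experimental partitioning.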

CC(C)(C)OC(=O)N[C@@H](Cc1ccccc1)[C@H](O)CNCc1ccc2c(c1)OCO2
MIC [1]: 241 µM (≈ 99.9 µg/mL)
logP [2]: 5.15

N[C@@H](Cc1ccccc1)[C@H](O)CNCc1ccc2c(c1)OCO2
MIC [1]: 318 µM (≈ 100 µg/mL)
logP [2]: 1.41

CC(C)(C)OC(=O)N[C@@H](Cc1ccccc1)[C@H](O)CN(Cc1ccc2c(c1)OCO2)S(=O)(=O)c1ccc(Br)cc1
MIC [1]: > 500 µM
logP [2]: 7.11

COc1ccc(S(=O)(=O)N(Cc2ccc3c(c2)OCO3)C[C@@H](O)[C@H](Cc2ccccc2)NC(=O)OC(C)(C)C)cc1
MIC [1]: > 500 µM
logP [2]: 6.36

Cc1ccc(S(=O)(=O)N(Cc2ccc3c(c2)OCO3)C[C@@H](O)[C@H](Cc2ccccc2)NC(=O)OC(C)(C)C)cc1
MIC [1]: > 500 µM
logP [2]: 6.75

CC(C)(C)OC(=O)N[C@@H](Cc1ccccc1)[C@H](O)CN(Cc1ccc2c(c1)OCO2)S(=O)(=O)c1ccc(F)cc1
MIC [1]: > 500 µM
logP [2]: 5.38

CC(C)(C)OC(=O)N[C@@H](Cc1ccccc1)[C@H](O)CN(Cc1ccc2c(c1)OCO2)S(=O)(=O)c1ccc([N+](=O)[O-])cc1
MIC [1]: > 500 µM
logP [2]: 6.26

CC(C)(C)OC(=O)N[C@@H](Cc1ccccc1)[C@H](O)CN(Cc1ccc2c(c1)OCO2)S(=O)(=O)c1ccc(N)cc1
MIC [1]: > 500 µM
logP [2]: 6.47

N[C@@H](Cc1ccccc1)[C@H](O)CN(Cc1ccc2c(c1)OCO2)S(=O)(=O)c1ccc(Br)cc1
MIC [1]: 23.5 µM (≈ 12.5 µg/mL)
logP [2]: 3.37

COc1ccc(S(=O)(=O)N(Cc2ccc3c(c2)OCO3)C[C@@H](O)[C@@H](N)Cc2ccccc2)cc1
MIC [1]: 51.6 µM (≈ 25 µg/mL)
logP [2]: 2.62

Cc1ccc(S(=O)(=O)N(Cc2ccc3c(c2)OCO3)C[C@@H](O)[C@@H](N)Cc2ccccc2)cc1
MIC [1]: 106 µM (≈ 49.7 µg/mL)
logP [2]: 3.01

N[C@@H](Cc1ccccc1)[C@H](O)CN(Cc1ccc2c(c1)OCO2)S(=O)(=O)c1ccc(F)cc1
MIC [1]: 211 µM (≈ 99.7 µg/mL)
logP [2]: 1.64

N[C@@H](Cc1ccccc1)[C@H](O)CN(Cc1ccc2c(c1)OCO2)S(=O)(=O)c1ccc([N+](=O)[O-])cc1
MIC [1]: > 500 µM
logP [2]: 2.52

CC[C@@H](CO)NCCN[C@@H](CC)CO [ETHAMBUTOL]
MIC [1]: 15.9 µM (≈ 3.25 µg/mL)
logP [2]: 0.35
